Tests used:
[1] = target: Beta-lactamase (Pseudomonas aeruginosa (strain ATCC 15692 / PAO1 / 1C / PRS 101 / LMG12228)) (UniProt P24735); experiment: Inhibition of ampD, ampDh2 and ampDh3 deficient Pseudomonas aeruginosa PAO1 AmpC assessed as nitrocefin hydrolyzed per mg of protein at 120 uM by UV spectrophotometry
How it was run: (§1)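 Cells cultured with or without 120 μM CCCP; crude extracts made by sonication; β-lactamase measured by UV spectrophotometry with 100 μM nitrocefin substrate at 30°C; specific activity as nmol nitrocefin hydrolyzed per min per mg protein (BCA, BSA standard); triplicate, averaged.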

[2] = target: Beta-lactamase (Pseudomonas aeruginosa (strain ATCC 15692 / PAO1 / 1C / PRS 101 / LMG12228)) (UniProt P24735); experiment: Inhibition of ampD, ampDh2, ampDh3 and ampG deficient Pseudomonas aeruginosa PAO1 AmpC assessed as nitrocefin hydrolyzed per mg of protein at 120 uM by UV spectrophotometry; how it was run: as §1
[3] = target: Beta-lactamase (Pseudomonas aeruginosa (strain ATCC 15692 / PAO1 / 1C / PRS 101 / LMG12228)) (UniProt P24735); experiment: Inhibition of ampD, ampDh2, ampDh3 and ampG deficient Pseudomonas aeruginosa PAO1 AmpC harboring pZY0901 conferring resistance to gentamycin assessed as nitrocefin hydrolyzed per mg of protein at 120 uM by UV spectrophotometry; how it was run: as §1

Chain of Beta-lactamase (Pseudomonas aeruginosa (strain ATCC 15692 / PAO1 / 1C / PRS 101 / LMG12228)) (P24735 27-397 limits assumed): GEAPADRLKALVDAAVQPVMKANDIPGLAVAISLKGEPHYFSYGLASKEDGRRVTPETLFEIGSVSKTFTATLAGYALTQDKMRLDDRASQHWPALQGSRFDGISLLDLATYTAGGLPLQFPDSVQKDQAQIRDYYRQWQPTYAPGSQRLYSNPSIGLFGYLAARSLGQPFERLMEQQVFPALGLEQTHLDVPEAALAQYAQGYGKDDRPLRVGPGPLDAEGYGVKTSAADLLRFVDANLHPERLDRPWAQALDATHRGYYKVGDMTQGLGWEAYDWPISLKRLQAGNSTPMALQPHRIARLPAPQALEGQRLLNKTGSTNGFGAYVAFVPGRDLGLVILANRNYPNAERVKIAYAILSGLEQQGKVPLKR

N#CC(C#N)=NNc1cccc(Cl)c1 showed an Activity [1] of 1220 nmol/min, an Activity [2] of 3 nmol/min and an Activity [3] of 2800 nmol/min.

— ChEMBL document CHEMBL1687785, “ampG gene of Pseudomonas aeruginosa and its role in β-lactamase expression” (2010)
